Experiments:
Canis familiaris = assay: Tested in anesthetized dog for its inotropic activity after intravenous administration; format: functional; conditions: Canis lupus familiaris
How it was run: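 Mongrel dogs of either sex (7-14 kg), anesthetized with sodium pentobarbital (35 mg/kg iv). Dosing was via a femoral vein cannula. Contractility was measured by a Walton-Brodie strain-gauge arch on the right ventricle (tension 50 g); heart rate by cardiometer; lead II ECG. Doses of 0.01 to 8.0 mg/kg iv were given in increasing steps at 5-min intervals. Peak responses are reported as mean ± SEM (n = 4) or mean ± range (n = 2).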

Felis catus = species: Felis catus; assay: Inotropic activity in cat papillary muscle at 10e-5 M expressed as percent of control; format: functional
How it was run: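 Isolated-tissue bath preparation with contractions recorded on a polygraph. Compounds were dissolved in DMSO and added cumulatively, each concentration being allowed to produce its maximal response before the next higher one was added.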

Structure (SMILES) | ED50 (Canis familiaris) | Inotropic activity (% of control) (Felis catus)
COc1cc([S+](C)[O-])ccc1-c1cn2ccncc2n1 (stereo not drawn) | 0.1 mg/kg | 161%
COc1ccc(-c2cn3ncccc3n2)c(OC)c1 |  | 115%
COc1ccc(-c2nc3cc[nH]cc-3n2)c(OC)c1 | 0.3 mg/kg | 158%
COc1ccc(-c2cn3cnccc3n2)c(OC)c1 |  | 114%
COc1cc([S+](C)[O-])ccc1-c1nc2cccnc2[nH]1 (stereo not drawn) [SULMAZOLE] |  | 112%
COc1ccc(-c2cn3nccnc3n2)c(OC)c1 |  | 130%
COc1ccc(-c2nc3ccc[nH]c-3n2)c(OC)c1 |  | 146%
COc1cc(SC)ccc1-c1nc2cc[nH]cc-2n1 | 0.2 mg/kg | 143%
COc1cc(SC)ccc1-c1cn2ccncc2n1 | 0.5 mg/kg | 140%
COc1cc([S+](C)[O-])ccc1-c1nc2cnccc2[nH]1 (stereo not drawn) [ISOMAZOLE] | 0.03 mg/kg | 172%
COc1cc(S(C)(=O)=O)ccc1-c1cn2ccncc2n1 | 0.02 mg/kg | 180%
COc1ccc(-c2cn3ccncc3n2)c(OC)c1 | 0.7 mg/kg | 145%
COc1cc(S(C)(=O)=O)ccc1-c1nc2ccncc2[nH]1 | 0.02 mg/kg | 176%
COc1ccc(-c2cn3cccnc3n2)c(OC)c1 |  | 136%
COc1ccc(-c2cn3ccccc3n2)c(OC)c1 |  | 98%

— ChEMBL document CHEMBL1124181, “Imidazo[1,2-a]pyrimidines and imidazo[1,2-a]pyrazines: the role of nitrogen position in inotropic activity” (1988)
